≈ marks a conversion by molar mass, not a printed value.

This is an account of results in ChEMBL document CHEMBL4138284, “Biomimetic Stereoselective Sulfa-Michael Addition Leads to Platensimycin and Platencin Sulfur Analogues against Methicillin-Resistant Staphylococcus aureus” (J Nat Prod, 2018).

The first data set has as its system Staphylococcus aureus. As to the kind of experiment: Antibacterial activity against methicillin-resistant Staphylococcus aureus isolate 11 incubated overnight by agar dilution method. Format: functional.
Conditions: not given
An outline of the steps: (§1)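 MIC by agar dilution. Strains were grown overnight in LB broth and diluted, then about 10^4 CFU (2 μL spots) were spotted onto LB agar plates containing test compound at 0.5 to 8 μg mL−1 agar. Plates were incubated overnight at 37 °C and inspected for growth. Clinical MSSA and MRSA isolates came from local hospitals.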
In the case of `Cc1ccc(S[C@H]2CC(=O)[C@@](C)(CCC(=O)Nc3c(O)ccc(C(=O)O)c3O)[C@@H]3[C@@H]4C[C@H]5C[C@]23C[C@]5(C)O4)cc1`, the minimum inhibitory concentration (MIC) was determined as 2 µg/mL (≈ 3.54 µM).

With `CC(=O)S[C@H]1CC(=O)[C@@](C)(CCC(=O)Nc2c(O)ccc(C(=O)O)c2O)[C@@H]2[C@@H]3C[C@H]4C[C@]12C[C@]4(C)O3`, the MIC was determined as 4 µg/mL (≈ 7.73 µM).

For the compound `COc1ccc(C(=O)S[C@H]2CC(=O)[C@@](C)(CCC(=O)Nc3c(O)ccc(C(=O)O)c3O)[C@@H]3[C@@H]4C[C@H]5C[C@]23C[C@]5(C)O4)cc1`, the lowest concentration to inhibit growth (MIC) was 2 µg/mL (≈ 3.28 µM). This MIC is about 2-fold lower than that of the compound before.

Another data set deals with Staphylococcus aureus. As to the kind of experiment: Antibacterial activity against methicillin-resistant Staphylococcus aureus isolate 10 incubated overnight by agar dilution method. It counts as functional.
Conditions: not given
In a few lines: as §1
Compound `Cc1ccc(S[C@H]2CC(=O)[C@@](C)(CCC(=O)Nc3c(O)ccc(C(=O)O)c3O)[C@@H]3[C@@H]4C[C@H]5C[C@]23C[C@]5(C)O4)cc1` registered a minimum inhibitory concentration (MIC) of 2 µg/mL (≈ 3.54 µM).

Consider `CC(=O)S[C@H]1CC(=O)[C@@](C)(CCC(=O)Nc2c(O)ccc(C(=O)O)c2O)[C@@H]2[C@@H]3C[C@H]4C[C@]12C[C@]4(C)O3`, for which the lowest concentration to inhibit growth (MIC) was 2 µg/mL (≈ 3.86 µM).

For the compound `COc1ccc(C(=O)S[C@H]2CC(=O)[C@@](C)(CCC(=O)Nc3c(O)ccc(C(=O)O)c3O)[C@@H]3[C@@H]4C[C@H]5C[C@]23C[C@]5(C)O4)cc1`, the MIC worked out at 1 µg/mL (≈ 1.64 µM).

The test system of another data set is Staphylococcus aureus. Nature of the data set: Antibacterial activity against methicillin-resistant Staphylococcus aureus isolate 5 incubated overnight by agar dilution method. Format: functional.
Conditions: not given
An outline of the steps:
as §1
Take `Cc1ccc(S[C@H]2CC(=O)[C@@](C)(CCC(=O)Nc3c(O)ccc(C(=O)O)c3O)[C@@H]3[C@@H]4C[C@H]5C[C@]23C[C@]5(C)O4)cc1`: inhibition of growth (MIC) required 4 µg/mL (≈ 7.07 µM).

`CC(=O)S[C@H]1CC(=O)[C@@](C)(CCC(=O)Nc2c(O)ccc(C(=O)O)c2O)[C@@H]2[C@@H]3C[C@H]4C[C@]12C[C@]4(C)O3` came in with a minimal inhibitory concentration (MIC) of 2 µg/mL (≈ 3.86 µM).

Take `COc1ccc(C(=O)S[C@H]2CC(=O)[C@@](C)(CCC(=O)Nc3c(O)ccc(C(=O)O)c3O)[C@@H]3[C@@H]4C[C@H]5C[C@]23C[C@]5(C)O4)cc1`: the lowest concentration to inhibit growth (MIC) was 2 µg/mL (≈ 3.28 µM).

A further data set has as its system Staphylococcus aureus. As to the kind of experiment: Antibacterial activity against methicillin-resistant Staphylococcus aureus isolate 9 incubated overnight by agar dilution method.
Conditions: not given
Format: functional. In a few lines: as §1
Compound `Cc1ccc(S[C@H]2CC(=O)[C@@](C)(CCC(=O)Nc3c(O)ccc(C(=O)O)c3O)[C@@H]3[C@@H]4C[C@H]5C[C@]23C[C@]5(C)O4)cc1` registered an MIC of 2 µg/mL (≈ 3.54 µM).

`CC(=O)S[C@H]1CC(=O)[C@@](C)(CCC(=O)Nc2c(O)ccc(C(=O)O)c2O)[C@@H]2[C@@H]3C[C@H]4C[C@]12C[C@]4(C)O3` gave a minimal inhibitory concentration (MIC) of 2 µg/mL (≈ 3.86 µM).

With `COc1ccc(C(=O)S[C@H]2CC(=O)[C@@](C)(CCC(=O)Nc3c(O)ccc(C(=O)O)c3O)[C@@H]3[C@@H]4C[C@H]5C[C@]23C[C@]5(C)O4)cc1`, the minimal inhibitory concentration (MIC) turned out to be 1 µg/mL (≈ 1.64 µM).

System in another data set: not listed separately
As to the kind of experiment: Stability of the compound in PBS at pH 5.8 at 0.1 mg/ml after 16 hrs by HPLC analysis. Format: physicochemical. The conditions noted are these: buffer, pH 5.8, 16 h. An outline of the steps:
(§2)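 Compound at 0.1 mg mL−1 dissolved in 1 mM PBS at the stated pH. Held at 37 °C for 16 h. Remaining compound and retro-Michael reversion products analysed by HPLC.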
For `COc1ccc(C(=O)S[C@H]2CC(=O)[C@@](C)(CCC(=O)Nc3c(O)ccc(C(=O)O)c3O)[C@@H]3[C@@H]4C[C@H]5C[C@]23C[C@]5(C)O4)cc1`, the Stability result is given as “Stable”.

In the next data set the test system is Staphylococcus aureus. Nature of the data set: Antibacterial activity against methicillin-sensitive Staphylococcus aureus isolate 2 incubated overnight by agar dilution method. It counts as functional.
Conditions: not given
An outline of the steps:
as §1
For `Cc1ccc(S[C@H]2CC(=O)[C@@](C)(CCC(=O)Nc3c(O)ccc(C(=O)O)c3O)[C@@H]3[C@@H]4C[C@H]5C[C@]23C[C@]5(C)O4)cc1`, the lowest concentration to inhibit growth (MIC) was 2 µg/mL (≈ 3.54 µM).

Take `CC(=O)S[C@H]1CC(=O)[C@@](C)(CCC(=O)Nc2c(O)ccc(C(=O)O)c2O)[C@@H]2[C@@H]3C[C@H]4C[C@]12C[C@]4(C)O3`: it took 2 µg/mL (≈ 3.86 µM) to inhibit growth (MIC).

On to `COc1ccc(C(=O)S[C@H]2CC(=O)[C@@](C)(CCC(=O)Nc3c(O)ccc(C(=O)O)c3O)[C@@H]3[C@@H]4C[C@H]5C[C@]23C[C@]5(C)O4)cc1`, for which the minimum inhibitory concentration (MIC) came out at 1 µg/mL (≈ 1.64 µM).

For another data set, the system named is Staphylococcus aureus. As to the kind of experiment: Antibacterial activity against methicillin-sensitive Staphylococcus aureus isolate 3 incubated overnight by agar dilution method. It counts as functional.
Conditions: not given
An outline of the steps: as §1
The compound `Cc1ccc(S[C@H]2CC(=O)[C@@](C)(CCC(=O)Nc3c(O)ccc(C(=O)O)c3O)[C@@H]3[C@@H]4C[C@H]5C[C@]23C[C@]5(C)O4)cc1` had an MIC of 2 µg/mL (≈ 3.54 µM).

With `CC(=O)S[C@H]1CC(=O)[C@@](C)(CCC(=O)Nc2c(O)ccc(C(=O)O)c2O)[C@@H]2[C@@H]3C[C@H]4C[C@]12C[C@]4(C)O3`, the lowest concentration to inhibit growth (MIC) was 2 µg/mL (≈ 3.86 µM).

`COc1ccc(C(=O)S[C@H]2CC(=O)[C@@](C)(CCC(=O)Nc3c(O)ccc(C(=O)O)c3O)[C@@H]3[C@@H]4C[C@H]5C[C@]23C[C@]5(C)O4)cc1` had a minimal inhibitory concentration (MIC) of 1 µg/mL (≈ 1.64 µM). Against the preceding compound, the MIC is about 2-fold lower.

A further data set concerns Staphylococcus aureus. Nature of the data set: Antibacterial activity against Staphylococcus aureus ATCC 29213 incubated overnight by agar dilution method. Format: functional.
Conditions: not given
An outline of the steps:
as §1
`Cc1ccc(S[C@H]2CC(=O)[C@@](C)(CCC(=O)Nc3c(O)ccc(C(=O)O)c3O)[C@@H]3[C@@H]4C[C@H]5C[C@]23C[C@]5(C)O4)cc1` returned a minimal inhibitory concentration (MIC) of 4 µg/mL (≈ 7.07 µM).

In turn, `CC(=O)S[C@H]1CC(=O)[C@@](C)(CCC(=O)Nc2c(O)ccc(C(=O)O)c2O)[C@@H]2[C@@H]3C[C@H]4C[C@]12C[C@]4(C)O3` returned an MIC of 2 µg/mL (≈ 3.86 µM). Compared with the last compound, the MIC is about 2-fold lower.

For the compound `COc1ccc(C(=O)S[C@H]2CC(=O)[C@@](C)(CCC(=O)Nc3c(O)ccc(C(=O)O)c3O)[C@@H]3[C@@H]4C[C@H]5C[C@]23C[C@]5(C)O4)cc1`, the MIC came out at 1 µg/mL (≈ 1.64 µM).

For another data set, the system named is Staphylococcus aureus. As to the kind of experiment: Antibacterial activity against methicillin-sensitive Staphylococcus aureus isolate 4 incubated overnight by agar dilution method. Format: functional.
Conditions: not given
In a few lines:
as §1
In turn, `Cc1ccc(S[C@H]2CC(=O)[C@@](C)(CCC(=O)Nc3c(O)ccc(C(=O)O)c3O)[C@@H]3[C@@H]4C[C@H]5C[C@]23C[C@]5(C)O4)cc1` had a minimum inhibitory concentration (MIC) of 2 µg/mL (≈ 3.54 µM).

Turning to `CC(=O)S[C@H]1CC(=O)[C@@](C)(CCC(=O)Nc2c(O)ccc(C(=O)O)c2O)[C@@H]2[C@@H]3C[C@H]4C[C@]12C[C@]4(C)O3`, the MIC was determined as 2 µg/mL (≈ 3.86 µM).

Take `COc1ccc(C(=O)S[C@H]2CC(=O)[C@@](C)(CCC(=O)Nc3c(O)ccc(C(=O)O)c3O)[C@@H]3[C@@H]4C[C@H]5C[C@]23C[C@]5(C)O4)cc1`: the minimal inhibitory concentration (MIC) is 1 µg/mL (≈ 1.64 µM). Against the preceding compound, the MIC is about 2-fold lower.

Another data set concerns Staphylococcus aureus. As to the kind of experiment: Antibacterial activity against methicillin-resistant Staphylococcus aureus isolate 7 incubated overnight by agar dilution method. Format: functional.
Conditions: not given
An outline of the steps: as §1
Regarding `Cc1ccc(S[C@H]2CC(=O)[C@@](C)(CCC(=O)Nc3c(O)ccc(C(=O)O)c3O)[C@@H]3[C@@H]4C[C@H]5C[C@]23C[C@]5(C)O4)cc1`, the minimum inhibitory concentration (MIC) was found to be 4 µg/mL (≈ 7.07 µM).

Compound `CC(=O)S[C@H]1CC(=O)[C@@](C)(CCC(=O)Nc2c(O)ccc(C(=O)O)c2O)[C@@H]2[C@@H]3C[C@H]4C[C@]12C[C@]4(C)O3` had a minimal inhibitory concentration (MIC) of 4 µg/mL (≈ 7.73 µM).

`COc1ccc(C(=O)S[C@H]2CC(=O)[C@@](C)(CCC(=O)Nc3c(O)ccc(C(=O)O)c3O)[C@@H]3[C@@H]4C[C@H]5C[C@]23C[C@]5(C)O4)cc1` returned an MIC of 2 µg/mL (≈ 3.28 µM).

Another data set concerns Staphylococcus aureus. As to the kind of experiment: Antibacterial activity against methicillin-sensitive Staphylococcus aureus isolate 1 incubated overnight by agar dilution method. It counts as functional.
Conditions: not given
In a few lines: as §1
For `Cc1ccc(S[C@H]2CC(=O)[C@@](C)(CCC(=O)Nc3c(O)ccc(C(=O)O)c3O)[C@@H]3[C@@H]4C[C@H]5C[C@]23C[C@]5(C)O4)cc1`, the minimum inhibitory concentration (MIC) came out at 2 µg/mL (≈ 3.54 µM).

The compound `CC(=O)S[C@H]1CC(=O)[C@@](C)(CCC(=O)Nc2c(O)ccc(C(=O)O)c2O)[C@@H]2[C@@H]3C[C@H]4C[C@]12C[C@]4(C)O3` came in with a minimum inhibitory concentration (MIC) of 2 µg/mL (≈ 3.86 µM).

In the case of `COc1ccc(C(=O)S[C@H]2CC(=O)[C@@](C)(CCC(=O)Nc3c(O)ccc(C(=O)O)c3O)[C@@H]3[C@@H]4C[C@H]5C[C@]23C[C@]5(C)O4)cc1`, it took 1 µg/mL (≈ 1.64 µM) to inhibit growth (MIC).

In the next data set the test system is Staphylococcus aureus. As to the kind of experiment: Antibacterial activity against methicillin-resistant Staphylococcus aureus isolate 8 incubated overnight by agar dilution method. Format: functional.
Conditions: not given
In a few lines: as §1
For the compound `Cc1ccc(S[C@H]2CC(=O)[C@@](C)(CCC(=O)Nc3c(O)ccc(C(=O)O)c3O)[C@@H]3[C@@H]4C[C@H]5C[C@]23C[C@]5(C)O4)cc1`, 2 µg/mL (≈ 3.54 µM) was the least that counted as inhibitory (MIC).

In the case of `CC(=O)S[C@H]1CC(=O)[C@@](C)(CCC(=O)Nc2c(O)ccc(C(=O)O)c2O)[C@@H]2[C@@H]3C[C@H]4C[C@]12C[C@]4(C)O3`, inhibition of growth (MIC) required 2 µg/mL (≈ 3.86 µM).

Consider `COc1ccc(C(=O)S[C@H]2CC(=O)[C@@](C)(CCC(=O)Nc3c(O)ccc(C(=O)O)c3O)[C@@H]3[C@@H]4C[C@H]5C[C@]23C[C@]5(C)O4)cc1`, for which the MIC amounted to 1 µg/mL (≈ 1.64 µM).

Another data set concerns Staphylococcus aureus. Nature of the data set: Antibacterial activity against methicillin-resistant Staphylococcus aureus isolate 6 incubated overnight by agar dilution method. Format: functional.
Conditions: not given
In a few lines: as §1
The compound `Cc1ccc(S[C@H]2CC(=O)[C@@](C)(CCC(=O)Nc3c(O)ccc(C(=O)O)c3O)[C@@H]3[C@@H]4C[C@H]5C[C@]23C[C@]5(C)O4)cc1` gave a minimal inhibitory concentration (MIC) of 2 µg/mL (≈ 3.54 µM).

The compound `CC(=O)S[C@H]1CC(=O)[C@@](C)(CCC(=O)Nc2c(O)ccc(C(=O)O)c2O)[C@@H]2[C@@H]3C[C@H]4C[C@]12C[C@]4(C)O3` showed an MIC of 2 µg/mL (≈ 3.86 µM).

On to `COc1ccc(C(=O)S[C@H]2CC(=O)[C@@](C)(CCC(=O)Nc3c(O)ccc(C(=O)O)c3O)[C@@H]3[C@@H]4C[C@H]5C[C@]23C[C@]5(C)O4)cc1`, for which the minimal inhibitory concentration (MIC) was determined as 1 µg/mL (≈ 1.64 µM).

System in a further data set: not listed separately
Nature of the data set: Stability of the compound in PBS at pH 7.1 at 0.1 mg/ml after 16 hrs by HPLC analysis. Format: physicochemical. The conditions noted are these: buffer, pH 7.1, 16 h. In a few lines:
as §2
Consider `COc1ccc(C(=O)S[C@H]2CC(=O)[C@@](C)(CCC(=O)Nc3c(O)ccc(C(=O)O)c3O)[C@@H]3[C@@H]4C[C@H]5C[C@]23C[C@]5(C)O4)cc1`, for which the Stability entry is given as “Stable”.
